# CHT block – human CHT choline transport inhibition; 0.86% of 310,000 active; B-score at 10 µM; Q9GZV3; CHT-expressing cells, membrane potential dye, choline response; hits give low values; AID 488975;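 active = B-score over 3 SD under the library average, and starting fluorescence ratio not unusually high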;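 note: choline stimulus applied at its EC90 after an EC20 pre-addition; B-score computed on integrated fluorescence ratio after choline addition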
# CHT PAM – human CHT allosteric activation; 0.49% of 310,000 active; CHT-expressing cells, membrane potential dye, choline EC20; hits give high values; LV-AA mutant CHT in HEK293 cells; B-score at 10 µM;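 active = initial fluorescence not abnormally high and integrated response B-score, plate-corrected, over 3 SD above library mean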
# GalR3 antagonist – blocks the human galanin receptor 3. O60755. HEK293 GalR3-CNG cAMP membrane potential fluorescence; galR3 body fused to GalR1 C-terminus. inhibition, % at 3 µM. 0.44% of 360,000 active. AID 651719;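 active = inhibition above the screen-wide average plus 3 SD, cut at about 13% in these data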;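 note: forskolin and galanin both at EC90 stimulate the cells; cAMP rise reported by CNG channel membrane potential dye signal; 0% = forskolin plus galanin with DMSO and 100% = forskolin alone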
# Target sequence (O60755 1-299 limits assumed): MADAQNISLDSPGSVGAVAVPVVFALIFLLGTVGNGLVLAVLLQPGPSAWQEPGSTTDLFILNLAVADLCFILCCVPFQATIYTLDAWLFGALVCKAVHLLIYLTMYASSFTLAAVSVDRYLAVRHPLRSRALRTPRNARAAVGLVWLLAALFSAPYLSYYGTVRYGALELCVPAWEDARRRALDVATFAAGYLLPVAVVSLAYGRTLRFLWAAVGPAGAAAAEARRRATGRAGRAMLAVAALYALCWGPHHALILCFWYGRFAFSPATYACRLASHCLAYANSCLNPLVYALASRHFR
# NR2E3 ag-1 – NR2E3 (human) agonism; Q9Y5X4; GST-NR2E3/biotin-RetCOR TR-FRET, 1536-well; 0.12% of 320,000 active; inhibition of corepressor binding, % at 4.78 µM;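 active = percent inhibition above the cutoff of mean plus 3 SD of all tested compounds, set per screening campaign, cut at about 20% in these data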;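 note: 0% = DMSO wells and 100% = biotin wells as full block of FRET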
#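 Test system – NR2E3–RetCOR corepressor complex · Quantity – NR2E3 fusion 1.35 nM · Buffer or medium – Tris pH 7.5 · Incubation – Compound–protein incubation for 5 h at 4 °C · Technique – TR-FRET, Eu(K)-anti-GST donor, streptavidin-D2 acceptor, ex 340, em 617/671 nm · Evaluation – percent inhibition of 671/617 nm emission ratio versus biotin and DMSO controls · Plate – 1536-well format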
# NR2E3 ag-2 – activates human NR2E3 receptor; Q9Y5X4; CHO-S Gal4-NCOR/VP16-NR2E3 two-hybrid, luciferase; inhibition of corepressor binding, % at 3.98 µM; 0.35% of 360,000 active; AID 602229;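 active = inhibition above the mean of all tested compounds plus 3 SD, cut at about 70% in these data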;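 note: 0% = DMSO with NR2E3 transfected cells and 100% = cells lacking NR2E3 construct; higher means lower luciferase signal from less NR2E3 corepressor binding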
# COUP-TFII inh – NR2F2 (human) inhibition, primary screen. HEK293T NGFI-A luciferase reporter, luminescence. 0.7% of 370,000 active. inhibition, % at 8.6 µM. P24468;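 active = inhibition above a per-plate cutoff, mean inhibition of test wells between control levels plus 3 SD, cut at about 38% in these data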;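 note: cells cotransfected with COUP-TFII expression vector driving the NGFI-A reporter; 0% = median of COUP-TF2 test wells and 100% = reporter-only cells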
# CHT activ conf – confirmation of human choline transporter (CHT) activators; AID 504833; shares compounds with CHT PAM; activation, % at 10 µM; CHT-expressing cells, membrane potential dye fluorescence (FDSS); % of choline EC20–EC90 response window; HEK293 expressing CHT LV-AA mutant; choline added at its EC20; 91% of 2,500 active;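 active = primary screen active, with duplicate mean activation above negative control mean plus 3 SD, cut at about 11% in these data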
# HEK293 MP dye – counter-screen for CHT activators: effect in parental HEK293 cells; shares compounds with CHT PAM; AID 623908; 62% of 2,500 active; membrane potential dye fluorescence (FDSS); measured after EC20 choline addition; ratio readout change at 10 µM, hits read low;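 active = duplicate-averaged ratio beyond 3 SD from buffer wells, up or down, though filed actives are nearly all decreases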
# * hit, by the source's call; i = inactive; · = no result shown. In the library only some 2.3% were active in any assay of this set; here they are far more common.
SMILES,CHT block,CHT PAM,GalR3 antagonist,NR2E3 ag-1,NR2E3 ag-2,COUP-TFII inh,CHT activ conf,HEK293 MP dye
CCOC(=O)c1c(N)n(C2CC(C)(C)NC(C)(C)C2)c2nc3ccccc3nc12,i,6.7*,·,2,17,·,57*,-72*
COC(=O)[C@]12C[C@H](CC(=O)NCc3cccs3)C(=O)N(Cc3ccccc3)C1=C[C@H](COCc1ccccc1)O[C@@H]2C,·,·,·,·,·,-17,·,·
CN1CCN(c2ccccc2NC(=O)c2ccc(OCc3ccccc3)cc2)CC1,i,i,-2,2,4,8,27*,-33*
CCOc1ccc(S(=O)(=O)N2c3ccccc3CC2C)cc1 (stereo not given),i,i,-2,3,-2,-13,39*,i
C=C(C)CSc1nnc(-c2cc(-c3ccc(OC)cc3)n[nH]2)n1N,·,·,·,·,·,-27,·,·
CCN(Cc1ccncc1)C(=O)c1cc(COc2ccc(F)cc2F)on1,i,i,5,-3,21,11,·,·
CCOC(=O)Cn1cc(CN2C(C(=O)OC)CN(Cc3ccc(C)cc3)CCS2(=O)=O)nn1 (stereo not given),·,·,·,·,·,-1,·,·
CC(C)c1ccccc1NC(=O)Cn1c(/C=C/c2ccccc2)nc2ccccc21,i,i,·,0,·,·,·,·
COc1cc(C=Nn2c(-c3n[nH]c4c3CCC4)n[nH]c2=S)ccc1OCc1ccccc1,·,·,·,·,·,-5,·,·
Cc1ccc(C(C)C)c(OCc2nn(CC(=O)c3ccc(OC(F)F)cc3)c3[n+]2CCCCC3)c1,i,9.8*,·,-5,6,·,9,i
O=C(c1cc(F)ccc1F)C1CCCN(Cc2cccn2-c2ccccn2)C1 (stereo not given),i,13*,-10,2,1,-9,42*,i
COc1ccc(-c2cn3cccnc3n2)cc1F,i,i,-2,1,-68,-28,15*,-33*
Cc1ccc2nc3ccc(N4CCCC4)nn3c(=O)c2c1,i,i,1,-1,-103,-31,44*,-46*
COc1cc(OC)c2ccc(=O)oc2c1C(CC(=O)N1CCN(c2ccccc2)CC1)c1ccc2c(c1)OCO2 (stereo not given),i,i,-8,2,4,-8,33*,i
COc1cc(NS(=O)(=O)c2cc3[nH]c(=O)c(=O)[nH]c3cc2C)cc(OC)c1OC,i,i,-2,0,1,2,·,·
COc1ccc(N2CCN(CCNS(=O)(=O)c3cccs3)CC2)cc1,·,·,·,·,·,4,·,·
C=C(C)/C=C1/CN(Cc2ccc3c(c2)OCO3)C(=N)N1C(=O)OCc1ccccc1,·,·,·,·,·,16,·,·
COc1ccccc1N=C(C)C1=C(O)CC(c2ccccc2)CC1=O (stereo not given),i,9.7*,-2,1,-50,-6,56*,i
C[C@H]1[C@@H](OC(=O)NCCc2ccccc2)CC[C@@]23CCCN2C(=O)CCC[C@@H]13,·,·,·,·,·,2,·,·
COc1cccc(NC(=O)NC2CCCCN(Cc3ccc(C)cc3)C2=O)c1 (stereo not given),·,·,·,·,·,2,·,·
COC(=O)c1sc2nc(C)cc(C)c2c1N,i,i,-4,0,-47,-7,·,·
CCOC(=O)C1=C(COC(=O)C(CC)Oc2ccccc2)NC(=O)NC1C (stereo not given),i,i,-2,6,-1,-15,·,·
NS(=O)(=O)c1ccc(CNc2ncnc3sccc23)cc1,i,i,-5,-5,23,17,·,·
CN1/C(=C\C=[N+](C)c2ccccc2)C(C)(C)c2ccccc21,i,8.1*,-8,1,-2,12,75*,-24*
COc1ccc(-n2c(COc3ccc(Cl)cc3)nnc2SCC(=O)Nc2ccc(Oc3ccccc3)cc2)cc1,·,·,·,·,·,-2,·,·
SMILES,CHT block,CHT PAM,GalR3 antagonist,NR2E3 ag-1,NR2E3 ag-2,COUP-TFII inh,CHT activ conf,HEK293 MP dye
COc1ccc(-n2c(SCC(=O)N3CCCCC3C)nnc2-c2ccncc2)cc1 (stereo not given),·,·,·,·,·,-2,·,·
CCCCCc1cc(=O)oc2c(C(CCN3CCCCC3)c3ccc4c(c3)OCO4)c(OC)cc(OC)c12 (stereo not given),i,i,-4,-5,2,12,·,·
CN(C)C1=NC[C@H](Cc2ccccc2)N1CCC1CCCC1,i,i,-7,-1,4,-11,27*,i
Cc1ccnc(SCc2cn3c(C)cccc3n2)n1,i,7*,-1,-1,-37,-11,27*,-46*
CCCn1c(=O)c2ccccc2n2c(SCCNCCO)nnc12,i,9.1*,-4,-5,-14,19,57*,-51*
COc1ccc(C(=O)Nc2ccncc2)c(OC)c1,i,6.6*,-2,-4,-11,2,21*,-56*
COc1ccc(N2CCN(c3oc(COc4ccc(Cl)cc4Cl)nc3C#N)CC2)cc1,i,9.5*,-3,0,-11,7,27*,i
O=Nc1c(O)n(Cc2ccccc2)c2ccccc12,i,i,-5,1,-8,-1,·,·
CC(C)N(C(=O)COC(=O)[C@@H]1CC(O)CN1S(=O)(=O)c1ccc(C(C)(C)C)cc1)C(C)C (stereo not given in full),i,7.1*,-5,1,13,-3,9,i
Cc1ccccc1C(=O)NCC(c1ccco1)N1CCc2ccccc2C1 (stereo not given),i,i,-6,2,2,-19,-1,i
COc1ccc(OCCN2CCN(S(=O)(=O)c3ccccc3C#N)CC2)cc1,·,·,-1,·,8,15,·,·
Clc1cccc(CNC2CCC23CCCCC3)c1 (stereo not given),·,·,·,·,·,4,·,·
CCc1ccc(C(O)(CNCc2ccccc2)c2ccccc2)cc1 (stereo not given),i,i,-15,·,3,15,24*,i
Cc1cc(N2CC(C)OC(C)C2)nc2ccccc12 (stereo not given),i,6.6*,-3,-1,-10,12,28*,-55*
O=C1c2cccc3c([N+](=O)[O-])c(O)cc(c23)C(=O)N1Nc1ccccc1,i,i,-5,0,-26,16,·,·
Cc1c[nH]c2cccc(-c3ccc(OCc4ccccc4)cc3)c12,·,·,·,·,·,-115,·,·
CCCC(c1nnnn1Cc1ccc(F)cc1)N1CCN(C2CCCCC2)CC1 (stereo not given),i,10*,-5,1,-24,-1,36*,i
Cc1ccc(C)c(S(=O)(=O)N2CCN(C(=O)c3cc(S(=O)(=O)NCc4ccccc4)ccc3C)CC2)c1,i,i,-6,-5,-10,-1,22*,i
